Drawing on ChEMBL document CHEMBL4513216, “Probing the Open Global Health Chemical Diversity Library for Multistage-Active Starting Points for Next-Generation Antimalarials” (ACS Infect Dis, 2020), this text covers cytotoxicity for 96 molecules.

Each structure is given as a SMILES string.

This data set in a line: Toxicity liver stage against HepG2, at 10uM. The format is cell-based. Also on record: test concentration 10 uM, cell line HepG2-A16-CD81EGFP. To be noted: human, HepG2-A16-CD81EGFP cells; read-out: INHIBITION
The method, boiled down: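 Uninfected HepG2-A16-CD81EGFP cells, 3 × 10^3 per well, 1536-well, plated on prespotted compound at 10 μM final, parasite-free screening media added to match infected plates; puromycin 10 μM positive, DMSO 0.5% negative; run in parallel with 48 h PbLuc assay at 37 °C, 5% CO2; viability by CellTiter-Glo luminescence, normalized to controls.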
For `CC(=O)N1CC=C(n2c(=O)[nH]c3ccccc32)CC1`, the cytotoxicity at 10 µM is 1.73%.

Consider `CC(C)CN1C[C@@H]2C(=O)NC3(CCN(C(=O)c4cccnc4)CC3)[C@@H]2C1`, for which the cytotoxicity at 10 µM is 5.53%.

With `O=C(c1cc(F)cc(F)c1)N1C[C@H]2CNC[C@H]2C1`, the cytotoxicity at 10 µM was 2.91%.

Turning to `COc1ccc(C2=C(C)C(N3CCc4ccccc4C3)=NS2(=O)=O)cc1`, the cytotoxicity at 10 µM was -6.34%.

Consider `CN(C)S(=O)(=O)N1CCC(Oc2cnccn2)CC1`, for which the cytotoxicity at 10 µM was 1.65%.

`CSc1ncn(-c2nc(N(C)C)nc(N(C)C)n2)n1`: the cytotoxicity at 10 µM is -3.54%.

Take `Cc1nn(C)c(C)c1CN1CCNCC1`: the cytotoxicity at 10 µM amounted to 4.68%.

Turning to `Cc1cc(=O)n(CC(=O)NCC2CCCO2)c(-c2ccccc2)n1` (stereo unspecified), the cytotoxicity at 10 µM is -14.6%.

In the case of `Nc1nccc(C2CN(Cc3ccc(-c4ccccc4C(=O)O)o3)C2)n1`, the cytotoxicity at 10 µM was 5%.

As for `O=C(O)c1cccc(CN2CCCC(c3ccn[nH]3)C2)c1` (stereo unspecified), the cytotoxicity at 10 µM worked out at 3.98%.

For `O=C(CC1CCN(c2cccnn2)CC1)Nc1cccnc1`, the cytotoxicity at 10 µM worked out at 3.72%.

For the molecule `CN1CCN(C(=O)c2ccccc2)CC(Cc2cc(N(C)C)ncn2)C1` (stereo unspecified), the cytotoxicity at 10 µM stood at 2%.

Consider `COCC(=O)N1C[C@@H](c2cccc(F)c2)[C@H]2[C@H]1CCCCCN2C(C)=O`, for which the cytotoxicity at 10 µM was 4.22%.

For `Cc1nn(C)c(C)c1-c1cnc(CC2CCNCC2)cn1`, the cytotoxicity at 10 µM is -13.7%.

`CC(C)N1CCCC(CNC(=O)Cc2csc(-c3cccnc3)n2)C1` (stereo unspecified): the cytotoxicity at 10 µM is -51.5%.

Take `Cn1cc(S(=O)(=O)N2CCCC(Cn3cncn3)C2)cn1` (stereo unspecified): the cytotoxicity at 10 µM came out at 2%.

`CSCC(=O)NC(Cc1ccc(C)cc1)c1ccccn1` (stereo unspecified): the cytotoxicity at 10 µM was 1.23%.

With `CCCN1CCC(NCc2cccc(CN3CCOC(C)C3)c2)CC1` (stereo unspecified), the cytotoxicity at 10 µM is -13%.

Take `CN(C)c1ncccc1NC(=O)COCC1CC1`: the cytotoxicity at 10 µM is -4.69%.

For `CNC(=O)CSC(C)c1ccc(Br)cc1` (stereo unspecified), the cytotoxicity at 10 µM is -5.71%.

On to `COC(C)C(=O)Nc1cc(C(=O)N2CCSCC2)ccc1C` (stereo unspecified), for which the cytotoxicity at 10 µM is 6.83%.

For `CS(=O)(=O)NC1CCCN(C(=O)Nc2cccnc2N2CCCC2)C1` (stereo unspecified), the cytotoxicity at 10 µM was -131%.

Turning to `CC(C)c1nnc2n1CCN(C(=O)c1cn(-c3ccccc3)nn1)C2`, the cytotoxicity at 10 µM is -144%.

Turning to `COc1c(C2CCCN2C(=O)c2cc(C3CC3)on2)c(C)nn1C` (stereo unspecified), the cytotoxicity at 10 µM was -2.87%.

As for `Cc1ccc(N2CCCC(NC(=O)C(C)(C)C#N)C2=O)cc1` (stereo unspecified), the cytotoxicity at 10 µM was -2.42%.

As to `Cc1ccc(S(=O)(=O)NC(=O)C2(c3ccccc3)CCC2)c(C)c1`, the cytotoxicity at 10 µM came out at 13.5%.

As for `Cc1ccc(S(=O)(=O)N(CCO)C2CC2)cc1N(C)C`, the cytotoxicity at 10 µM was -8.91%.

Turning to `CC(=O)N1CCN(C(=O)CCc2cc(Br)cs2)CC1`, the cytotoxicity at 10 µM was -9.74%.

As for `COC(=O)N1CCCN(C(=O)NC2CCc3ccccc3C2)CC1` (stereo unspecified), the cytotoxicity at 10 µM is -1.14%.

As to `O=C(COc1cccc(Br)c1)N1CCN(c2nccs2)CC1`, the cytotoxicity at 10 µM was -1.53%.

`Cc1ncsc1C(=O)N1CCCC(c2noc(C(C)C)n2)C1` (stereo unspecified): the cytotoxicity at 10 µM is -2.04%.

For the molecule `COCCN(Cc1ccc(F)cc1Cl)C(=O)c1ccncc1`, the cytotoxicity at 10 µM is -5.69%.

For `COCc1cncc2c1CCN(C(=O)c1cscn1)C2`, the cytotoxicity at 10 µM is -104%.

In the case of `CC(C)CN1C[C@@H]2CN(c3cnccn3)C[C@@H]2C1=O`, the cytotoxicity at 10 µM was -91.6%.

Take `CS(=O)(=O)NC[C@]12COC[C@H]1CN(C(=O)N1CCCC1)C2`: the cytotoxicity at 10 µM was -109%.

Turning to `Cc1nccc(NCc2cc3n(n2)CCCN(C(=O)C2CCC2)C3)n1`, the cytotoxicity at 10 µM was -128%.

Regarding `Cc1nnc(SCCCNC(=O)Nc2ccc3c(c2)OCO3)s1`, the cytotoxicity at 10 µM is 7.28%.

With `Cn1cc(CN(C(=O)c2ccc(O)c(Cl)c2)C2CC2)cn1`, the cytotoxicity at 10 µM was found to be 5.17%.

Regarding `OCC1(O)CCCN(Cc2nnc(-c3ccccc3)o2)CC1` (stereo unspecified), the cytotoxicity at 10 µM is -3.69%.

Regarding `O=C(O)c1ccnc(-c2ccnc(COc3ccc(Cl)cc3)n2)c1`, the cytotoxicity at 10 µM is -6.67%.

`Cc1ncsc1C(=O)N[C@@H](Cc1ccccc1)C(N)=O`: the cytotoxicity at 10 µM is -44.9%.

With `O=C(NCCCOC1CCCCC1)C1NCCc2[nH]cnc21` (stereo unspecified), the cytotoxicity at 10 µM was 4.68%.

On to `CN1CCCC2(CCN(C(=O)Cn3ncc4ccccc4c3=O)C2)C1=O` (stereo unspecified), for which the cytotoxicity at 10 µM is 1.57%.

Consider `CC(Nc1nccc(CCC(F)(F)F)n1)c1nc(-c2ccccn2)no1` (stereo unspecified), for which the cytotoxicity at 10 µM is -6.43%.

On to `COc1cccc(S(=O)(=O)N2C[C@@H](N(C)C)[C@H](C(C)C)C2)c1`, for which the cytotoxicity at 10 µM was -51.2%.

As to `Cc1cc(C(=O)N[C@H]2Cc3ccccc3[C@@H]2N)c(=O)[nH]c1C`, the cytotoxicity at 10 µM was 11.2%.

Regarding `COCC1(NC(=O)C(c2ccc(F)cc2)N(C)C)CCCC1` (stereo unspecified), the cytotoxicity at 10 µM is -44.9%.

As to `CC(C)N1CCC(N2CCCC(C(=O)NCC3(O)CCCCC3)C2)CC1` (stereo unspecified), the cytotoxicity at 10 µM turned out to be 2.59%.

Turning to `c1nc(N2CCCC2)ncc1CN1CCCC(CN2CCCCC2)C1` (stereo unspecified), the cytotoxicity at 10 µM is -5.45%.

On to `Cc1nn(C)c(C)c1CN(C)C(C(=O)O)c1ccc(F)cc1F` (stereo unspecified), for which the cytotoxicity at 10 µM was 8.42%.

In the case of `COCCn1ccnc1C1CCCN(c2cnccn2)C1` (stereo unspecified), the cytotoxicity at 10 µM was determined as 3.23%.

For the molecule `CCCn1cc(C(=O)NC(C(=O)O)c2ccccc2C(F)(F)F)c(C)n1` (stereo unspecified), the cytotoxicity at 10 µM was -50.2%.

With `O=C(NCCCn1cccn1)C1CCC(=O)N(CC2CCCCC2)C1` (stereo unspecified), the cytotoxicity at 10 µM was -0.312%.

Take `O=C1CC2(CCN(Cc3ccc(-c4ccccc4)s3)C2)C(=O)N1` (stereo unspecified): the cytotoxicity at 10 µM is -0.745%.

`Clc1ccc(N2CCC(C3CCN(Cc4cccnc4)CC3)C2)nc1` (stereo unspecified): the cytotoxicity at 10 µM was 13.5%.

For the molecule `Cc1cc(CN2CC3(CCN(C(=O)C4CC4)CC3)CC2C(=O)O)oc1C` (stereo unspecified), the cytotoxicity at 10 µM was 1.1%.

With `CC(C)c1cc(N2CCCC3(CCN(C)C3)C2)ncn1` (stereo unspecified), the cytotoxicity at 10 µM is -7.36%.

As to `NC(=O)CN1CC2(CCC1=O)CCN(Cc1cc(F)ccc1Cl)CC2`, the cytotoxicity at 10 µM amounted to 18.6%.

On to `CC(C)N1CCC(Cc2cc(-c3cccc(C(=O)O)c3)ncn2)C1` (stereo unspecified), for which the cytotoxicity at 10 µM came to 3.01%.

As for `C[C@]1(O)CCN(Cc2cncs2)C[C@@H]1Oc1cccc(F)c1`, the cytotoxicity at 10 µM amounted to 6.06%.

Consider `CC(C)c1nc(C2CCCN2Cc2ccon2)no1` (stereo unspecified), for which the cytotoxicity at 10 µM is -3.5%.

With `Cc1cccc(C(=O)NCc2ccccc2)n1`, the cytotoxicity at 10 µM was -4.83%.

As for `CCc1nnc(CN2CCCCC2Cn2cncn2)o1` (stereo unspecified), the cytotoxicity at 10 µM was -1.1%.

In the case of `CCOc1cc(C)nc(N2CCN(C(=O)CN(C)C3CC3)CC2)n1`, the cytotoxicity at 10 µM worked out at 5.05%.

For `CC(Cc1ccco1)NC(=O)Nc1ccc(N2CCCC2)nc1` (stereo unspecified), the cytotoxicity at 10 µM was -3.31%.

`CC(Cn1cccn1)NC(=O)NCCc1ccsc1` (stereo unspecified): the cytotoxicity at 10 µM was -14.8%.

As to `COc1ccsc1C(=O)N1CCCC(n2cncn2)C1` (stereo unspecified), the cytotoxicity at 10 µM is 4.6%.

For `Cc1nc(CN2CCCC(c3cc(C(F)(F)F)[nH]n3)C2)cs1` (stereo unspecified), the cytotoxicity at 10 µM was -4.95%.

Consider `Cc1ccc(OCCN(C)C(=O)NC(C)c2nncn2C)cc1` (stereo unspecified), for which the cytotoxicity at 10 µM was -9.77%.

As to `Cc1cnn(CC2CN(CCc3ccccn3)CCO2)c1` (stereo unspecified), the cytotoxicity at 10 µM was -4.98%.

In the case of `Cc1ccc(-c2nc(CN3CCCCC3Cn3cncn3)no2)cc1` (stereo unspecified), the cytotoxicity at 10 µM is -0.403%.

As for `COc1cccc(C(=O)N2CCC(Nc3ccc(C)nn3)CC2)c1`, the cytotoxicity at 10 µM was -2.24%.

As for `Cn1ncc2c(NCC3CCCN3c3cccnn3)ncnc21` (stereo unspecified), the cytotoxicity at 10 µM was -11.9%.

In the case of `CC(C)c1nc(CN2CCN(CC(O)c3ccccc3)CC2)no1` (stereo unspecified), the cytotoxicity at 10 µM is -3.6%.

For `COc1c(CNC2CCc3cc(C)ccc32)c(C)nn1C` (stereo unspecified), the cytotoxicity at 10 µM is -0.0225%.

For the molecule `O=C(c1ccc2c(c1)COC2)N1CCCN(Cc2cscn2)CC1`, the cytotoxicity at 10 µM was 0.0102%.

`Cn1ccnc1CN1CCN(CC(O)c2cc(F)ccc2F)CC1` (stereo unspecified): the cytotoxicity at 10 µM is -13.8%.

`O=C(CCc1ccccn1)N1CCCN(C(=O)CC2CCCC2)CC1`: the cytotoxicity at 10 µM was -0.546%.

Take `CCOc1ccc(CC(CNC(=O)c2ccc(C)s2)C(N)=O)cc1` (stereo unspecified): the cytotoxicity at 10 µM was -3.85%.

For `Cc1cnc(CN2CCOC(CN(C)c3cccnn3)C2)cn1` (stereo unspecified), the cytotoxicity at 10 µM worked out at 3.64%.

With `Cc1cc(C(=O)N2CCC(Nc3cccnn3)CC2)no1`, the cytotoxicity at 10 µM was -0.0225%.

`Cc1nn(C)c(C)c1C1CCCN1Cc1nc(C2CC2)no1` (stereo unspecified): the cytotoxicity at 10 µM is -6.68%.

In the case of `CCc1nc(CN(C)C2CCN(CCS(C)(=O)=O)C2)no1` (stereo unspecified), the cytotoxicity at 10 µM worked out at 4.45%.

For `COc1cc(C(=O)N2CCCS2(=O)=O)cc(Cl)c1OC`, the cytotoxicity at 10 µM is 2.31%.

Consider `CCc1nc(C2CCCN(C(=O)c3ccc4[nH]nnc4c3)C2)no1` (stereo unspecified), for which the cytotoxicity at 10 µM was determined as 2.67%.

Regarding `OCC1CCC2(CC1)CN(Cc1ccccn1)Cc1ccccc1O2` (stereo unspecified), the cytotoxicity at 10 µM is 5.35%.

As for `CC(C)N(C)Cc1cnc2n1CCN(Cc1ccsc1)C2`, the cytotoxicity at 10 µM turned out to be 1.96%.

With `O=C1[C@@H]2CN(Cc3ccccn3)C[C@H]2CCN1c1cncnc1`, the cytotoxicity at 10 µM was -115%.

In the case of `CC(C)Nc1nc2c(cc1C(=O)O)CCN(Cc1ccsc1)CC2`, the cytotoxicity at 10 µM worked out at 0.676%.

In the case of `COc1ccc(CN2CCC3(CC(=O)N(c4cccc(F)c4)C3)C2)cc1` (stereo unspecified), the cytotoxicity at 10 µM was -137%.

On to `O=C(NCC1CCOCC1)[C@@H]1C[C@@H]2[C@@H](CCN2Cc2nccs2)O1`, for which the cytotoxicity at 10 µM came out at 0.11%.

Take `COCC1CN(Cc2ccc(C)s2)Cc2nnn(C)c21` (stereo unspecified): the cytotoxicity at 10 µM is 5.17%.

With `CN(C)[C@@H]1CCN(C(=O)NC2CCCC2)[C@H]1Cc1cnn(C)c1`, the cytotoxicity at 10 µM is -0.336%.

Consider `CCn1cc(CN2C[C@@H]3CC[C@H]2CN(C(=O)c2ccncc2)C3)cn1`, for which the cytotoxicity at 10 µM came out at 10.2%.

As to `Cc1[nH]ccc1C(=O)N1C[C@@H]2CC[C@H]1CN(S(=O)(=O)N(C)C)C2`, the cytotoxicity at 10 µM worked out at 11.8%.

`NC(=O)NCC(=O)N1C[C@@H]2CC[C@H]1CN(C1Cc3ccccc3C1)C2`: the cytotoxicity at 10 µM is 15.3%.
